Screens from PubChem BioAssay.
MrgX1 antag: antagonists of human MrgX1 receptor; MRGX1-HEK293 calcium flux, Fluo-4, BAM8-22 antagonism; active compounds read low; B-score at 10 µM; AID 588676; hit rate 1.3% among 310,000;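 active = calcium-response B-score plate-corrected more than 3 library SD below zero, starting fluorescence within 5 deviations, no agonist response on first addition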;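 also: peak minus trough fluorescence over baseline after final BAM8-22 challenge near maximal dose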
MrgX1 agonist: human MrgX1 receptor agonism, primary screen | Q96LB2 | hit rate 0.44% among 310,000 | B-score at 10 µM | MrgX1-HEK293 cells, Fluo-4 calcium fluorescence, agonist mode; active compounds read high | AID 588627;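 active = calcium response B-score plate-corrected fluorescence ratio at least 3 library SD, with starting fluorescence B-score inside 5 SD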
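Material: HEK293 cells stably expressing human MrgX1 receptor | Quantity: 15,000 cells per well | Times: Cells plated overnight, dye loaded 0.5 h 37 °C, 0.5 h room temperature | Measured by: Kinetic Fluo-4 NW fluorescence of intracellular calcium | Control set: Positive and negative controls per plate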
RGS4 inh: human RGS4 inhibition. P49798. HEK293 M3R/RGS4 inducible, Fluo-4 calcium flux; active compounds read high; triggered by carbachol at its EC20. B-score at 10 µM. hit rate 0.45% among 310,000;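 active = B-score, a plate-corrected calcium signal, over three deviations above library mean, with baseline fluorescence within five deviations of library mean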;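 also: RGS4 expression induced by doxycycline in cells with stable M3 receptor; B-score is computed from the integrated fluorescence ratio over baseline after carbachol; higher B-score means a larger calcium signal and so more RGS4 inhibition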
Target sequence (P49798 whole entry, looked up): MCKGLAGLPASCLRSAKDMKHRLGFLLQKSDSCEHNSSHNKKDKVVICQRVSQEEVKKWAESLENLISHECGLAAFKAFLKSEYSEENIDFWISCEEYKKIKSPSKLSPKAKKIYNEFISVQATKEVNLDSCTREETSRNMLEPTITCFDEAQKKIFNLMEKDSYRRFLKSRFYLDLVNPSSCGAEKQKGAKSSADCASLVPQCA
RGS4 pot: potentiators or activators of RGS4 | hit rate 0.92% among 310,000 | HEK293 M3R/inducible RGS4, carbachol calcium flux Fluo4; active compounds read low | B-score at 10 µM | AID 463111;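 active = B-score of the integrated calcium signal more than 4 SD below the library mean, with starting fluorescence not abnormally high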;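 also: negative B-score means reduced calcium response which marks RGS4 activation or potentiation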
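Test system: HEK293 cells with stable M3R and inducible RGS4; also added: carbachol at ECmax as muscarinic agonist stimulus; schedule: dye loading 30 min 37 °C, buffer rest 30 min RT; technique: kinetic calcium fluorescence imaging with Fluo4-AM dye, 2 µM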
Lipid droplet: modulators of hepatic lipid droplet formation; AML12 mouse hepatocytes, oleate lipid droplets, BODIPY imaging; inhibition, % at 6.5 µM; hit rate 0.4% among 240,000;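 active = lipid droplet intensity inhibited by at least 50%, with more than 500 cells counted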
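Test system: AML12 hepatocytes (mouse); reagent: oleate loading, 100 µM; dosing: one dose, 6.5 µM compound; incubation: overnight exposure; signal: fluorescence imaging, 20x objective, two fields per well; read-out basis: % inhibition of corrected integrated BODIPY droplet signal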
MrgX1 allo act: allosterically activates human MrgX1 receptor signaling. hit rate 0.63% among 310,000. MrgX1-HEK293, Fluo-4 calcium flux, FDSS; active compounds read high. B-score at 10 µM. AID 588675. Q96LB2;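 active = plate-corrected calcium response at least 3 library SD above typical, normal starting fluorescence, not activating the receptor alone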;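 also: compound read alongside a low EC10 to EC30 dose of BAM8-22 agonist; peak minus trough fluorescence over baseline measured at the second addition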
Active calls of the source: *; i = inactive; . = no result shown. Only some compounds are listed: those with a hit (about 3.8% of all), similar ones and a draw of the others.

SMILES	MrgX1 antag	MrgX1 agonist	RGS4 inh	RGS4 pot	Lipid droplet	MrgX1 allo act
NC(=O)c1coc(-c2ccccc2)n1	i	i	i	-7.1*	0	i
O=C1CCc2ccccc2N1	i	i	i	i	1	i
Cc1ccc(O)c(N=Cc2cc(Cc3ccccc3)cc([N+](=O)[O-])c2O)c1	.	.	i	-7.2*	20	.
CCN1C(=O)/C(=C2\SC(=S)N(CC3CCCO3)C2=O)c2ccccc21 (configuration not stated)	.	.	.	.	7	.
C/C(CC(=O)Nc1ccc(F)cc1F)=N\NC(=O)C(=O)N1CCCCC1	i	i	i	i	-2	i
COc1ccc(Nc2nc(-c3ccccc3O)nc3ccccc23)cc1	i	i	i	-7*	2	i
O=C(Nc1cccc(-c2nc3ccccc3s2)c1)c1cc(-n2cnnc2)ccc1Cl	i	i	i	-8.3*	.	i
O=C(CNc1ccccc1OC(F)F)N1CCc2ccccc21	i	i	i	i	7	i
O=C(c1ccccc1Br)N1N=C(c2ccccc2)CC1c1ccccc1F (configuration not stated)	i	i	i	-8*	19	i
CCn1c2ccc(F)cc2c2nnc(SCCN3CCCCC3)nc21	i	i	i	-7*	-29	i
O=C(/C=C/c1ccccc1)c1ccc2c(c1)OCO2	i	i	i	i	6	i
O=C(NC1CCCCC1)C(c1ccc(F)cc1)N(CCCN1CCOCC1)C(=O)c1ccc(CN2CCOCC2)o1 (configuration not stated)	i	i	i	i	8	i
COc1cccc(-c2nc(C(=O)NCC3CCCO3)cc3c2[nH]c2ccccc23)c1 (configuration not stated)	i	i	i	-7.2*	.	i
C=CCn1c2ccccc2c2nnc(SCCN3CCCCC3)nc21	i	i	i	-7.3*	-19	i
CC(Cc1ccsc1)NC(=O)CCc1nnc(CCc2ccccc2)o1 (configuration not stated)	i	i	i	i	8	i
Nc1c(C(=O)N/N=C/c2ccc(F)cc2)oc2nc(-c3ccccc3)cc(-c3ccco3)c12	-5.4*	i	i	i	-2	i
O=C(Nc1cccc(Br)c1)c1ccc(CN2CCc3ccccc3C2)cc1	-6.1*	i	i	-8.8*	17	i
CN(C)CCNC(=S)Nc1ccc(F)c(F)c1F	i	i	i	i	0	i
O=C(c1ccc([N+](=O)[O-])cc1)N1CCSC1c1cccc(Cl)c1 (configuration not stated)	i	i	i	-7.5*	-48	i
NNC(=O)c1c[nH]c2ccc(OCc3ccccc3)cc12	i	i	i	i	.	i
N#CC1=C(N)OC(c2ccccc2)=C(C#N)C1c1ccc2c(c1)OCO2 (configuration not stated)	i	i	i	i	3	i
O=C(O[C@@H]1OC2COC(=O)c3cc(O)c(O)c(O)c3-c3c(cc(O)c(O)c3O)C(=O)O[C@@H]([C@H]1O)[C@@H]2O)c1cc(O)c(O)c(O)c1	i	i	i	i	-2	i
Cc1c(NC(=S)NC(NC(=O)C(C)(C)C)C(Cl)(Cl)Cl)c(=O)n(-c2ccccc2)n1C (configuration not stated)	i	i	i	i	0	i
O=C(/C=C/c1ccccc1Br)c1ccc2c(c1)OCO2	i	i	i	-11*	-33	i
C/C(=N\NC(=O)c1cc(-c2cccc([N+](=O)[O-])c2)n[nH]1)c1ccccc1O	i	i	i	i	0	i
Cc1cc(C)c2sc(N(CCCN(C)C)C(=O)c3ccc(S(=O)(=O)N4CCc5ccccc5C4)cc3)nc2c1	-7.5*	i	i	i	.	i
O=C1C(Cl)=C(NC2CCCCC2)C(=O)N1c1ccc(Cl)cc1	i	i	i	i	26	15*
